In ChEMBL document CHEMBL5705905, “Pharmacological targeting of kinases MST1 and MST2 augments tissue repair and regeneration” (Sci Transl Med, 2016):
Activity calls are given as the source filed them. The rule behind the calls is not given here.

Assays:
[1] = target: Mitogen-activated protein kinase kinase kinase 20 (Homo sapiens) (UniProt Q9NYL2); experiment: Inhibition of ZAK (unknown origin) assessed as remaining activity at 1 uM by Kinome scan method relative to control
[2] = target: Mitogen-activated protein kinase kinase kinase 15 (Homo sapiens) (UniProt Q6ZN16); experiment: Inhibition of MAP3K15 (unknown origin) assessed as remaining activity at 1 uM by Kinome scan method relative to control
[3] = target: Serine/threonine-protein kinase RIO1 (Homo sapiens) (UniProt Q9BRS2); experiment: Inhibition of RIOK1 (unknown origin) assessed as remaining activity at 1 uM by Kinome scan method relative to control
[4] = test system: Tyrosine-protein kinase ABL1 (Homo sapiens), P00519 [F317I]; experiment: Inhibition of phosphorylated ABL1 F317I mutant (unknown origin) assessed as remaining activity at 1 uM by Kinome scan method relative to control
Tyrosine-protein kinase ABL1 (Homo sapiens), P00519 [F317I], sequence (P00519 whole entry F317I): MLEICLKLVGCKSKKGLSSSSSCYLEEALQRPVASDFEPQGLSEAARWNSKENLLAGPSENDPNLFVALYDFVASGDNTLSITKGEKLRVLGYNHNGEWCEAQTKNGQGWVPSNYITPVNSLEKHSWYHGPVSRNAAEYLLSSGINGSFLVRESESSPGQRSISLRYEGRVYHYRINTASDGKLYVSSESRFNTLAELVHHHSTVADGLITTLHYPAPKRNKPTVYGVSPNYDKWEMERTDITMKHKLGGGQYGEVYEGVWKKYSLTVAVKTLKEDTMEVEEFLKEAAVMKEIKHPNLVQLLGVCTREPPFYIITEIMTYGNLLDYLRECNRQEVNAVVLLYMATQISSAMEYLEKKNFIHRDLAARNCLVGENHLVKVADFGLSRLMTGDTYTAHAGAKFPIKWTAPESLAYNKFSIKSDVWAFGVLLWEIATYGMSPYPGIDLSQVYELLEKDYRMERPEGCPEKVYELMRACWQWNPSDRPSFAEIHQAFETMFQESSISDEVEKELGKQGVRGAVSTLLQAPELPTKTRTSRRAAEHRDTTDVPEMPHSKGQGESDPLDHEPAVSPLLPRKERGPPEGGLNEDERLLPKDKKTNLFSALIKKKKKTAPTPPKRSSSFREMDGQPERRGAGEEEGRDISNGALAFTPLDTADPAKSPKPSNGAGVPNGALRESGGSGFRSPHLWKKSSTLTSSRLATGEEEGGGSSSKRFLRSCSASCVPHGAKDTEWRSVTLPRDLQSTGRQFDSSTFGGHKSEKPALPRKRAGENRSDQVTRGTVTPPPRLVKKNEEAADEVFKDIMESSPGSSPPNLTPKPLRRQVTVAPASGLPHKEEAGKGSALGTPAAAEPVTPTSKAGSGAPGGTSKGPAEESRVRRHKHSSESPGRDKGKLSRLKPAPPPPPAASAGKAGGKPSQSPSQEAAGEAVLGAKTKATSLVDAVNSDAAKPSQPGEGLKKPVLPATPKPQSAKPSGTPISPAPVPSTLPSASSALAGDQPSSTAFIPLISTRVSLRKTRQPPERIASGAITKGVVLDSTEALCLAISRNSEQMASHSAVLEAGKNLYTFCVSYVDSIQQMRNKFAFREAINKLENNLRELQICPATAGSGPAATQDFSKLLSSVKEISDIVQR

[5] = target: Myosin-IIIa (Homo sapiens) (UniProt Q8NEV4); experiment: Inhibition of MYO3A (unknown origin) assessed as remaining activity at 1 uM by Kinome scan method relative to control
[6] = test system: Mus musculus; experiment: In vivo inhibition of MST1/2 in mouse assessed as block in MOB1 phosphorylation level at 1 mg/kg, ip administration by immunoblot analysis; format: functional, organism-based
Method in brief: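 Wild-type mice received escalating intraperitoneal doses, and livers were collected 3 h later. Liver lysates were immunoblotted for p-MOB1 and quantified relative to controls. Means ± SD, n = 3, Student's t test.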

[7] = target: Serine/threonine-protein kinase Nek2 (Homo sapiens) (UniProt P51955); experiment: Inhibition of NEK2 (unknown origin) assessed as remaining activity at 1 uM by Kinome scan method relative to control
Serine/threonine-protein kinase Nek2 (Homo sapiens), sequence (P51955 whole entry): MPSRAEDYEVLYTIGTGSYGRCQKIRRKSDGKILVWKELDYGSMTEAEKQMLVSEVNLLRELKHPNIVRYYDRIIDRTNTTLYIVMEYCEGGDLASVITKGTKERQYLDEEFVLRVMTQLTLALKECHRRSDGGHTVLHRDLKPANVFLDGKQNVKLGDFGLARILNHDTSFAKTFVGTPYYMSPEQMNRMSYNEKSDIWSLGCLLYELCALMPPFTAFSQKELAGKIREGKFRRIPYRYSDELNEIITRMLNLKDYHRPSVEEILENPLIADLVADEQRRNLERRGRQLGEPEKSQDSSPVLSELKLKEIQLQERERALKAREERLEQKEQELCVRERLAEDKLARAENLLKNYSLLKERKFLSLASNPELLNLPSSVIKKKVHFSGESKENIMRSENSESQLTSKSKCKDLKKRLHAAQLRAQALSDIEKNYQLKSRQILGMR

[8] = target: Serine/threonine-protein kinase Nek7 (Homo sapiens) (UniProt Q8TDX7); experiment: Inhibition of NEK7 (unknown origin) assessed as remaining activity at 1 uM by Kinome scan method relative to control
Serine/threonine-protein kinase Nek7 (Homo sapiens), sequence (Q8TDX7 whole entry, looked up): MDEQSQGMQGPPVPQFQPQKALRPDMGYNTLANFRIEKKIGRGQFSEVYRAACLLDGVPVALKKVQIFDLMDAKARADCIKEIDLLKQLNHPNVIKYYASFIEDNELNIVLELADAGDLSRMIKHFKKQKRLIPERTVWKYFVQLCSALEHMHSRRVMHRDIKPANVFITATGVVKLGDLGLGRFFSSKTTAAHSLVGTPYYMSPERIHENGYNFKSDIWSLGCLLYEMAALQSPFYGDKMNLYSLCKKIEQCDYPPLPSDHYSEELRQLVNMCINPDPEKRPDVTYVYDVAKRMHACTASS

[9] = target: T1, Serine/threonine-protein kinase 3 (Homo sapiens, UniProt Q13188); experiment: Binding affinity to MST2 (unknown origin) assessed as dissociation constant
T1 sequence (Q13188 whole entry): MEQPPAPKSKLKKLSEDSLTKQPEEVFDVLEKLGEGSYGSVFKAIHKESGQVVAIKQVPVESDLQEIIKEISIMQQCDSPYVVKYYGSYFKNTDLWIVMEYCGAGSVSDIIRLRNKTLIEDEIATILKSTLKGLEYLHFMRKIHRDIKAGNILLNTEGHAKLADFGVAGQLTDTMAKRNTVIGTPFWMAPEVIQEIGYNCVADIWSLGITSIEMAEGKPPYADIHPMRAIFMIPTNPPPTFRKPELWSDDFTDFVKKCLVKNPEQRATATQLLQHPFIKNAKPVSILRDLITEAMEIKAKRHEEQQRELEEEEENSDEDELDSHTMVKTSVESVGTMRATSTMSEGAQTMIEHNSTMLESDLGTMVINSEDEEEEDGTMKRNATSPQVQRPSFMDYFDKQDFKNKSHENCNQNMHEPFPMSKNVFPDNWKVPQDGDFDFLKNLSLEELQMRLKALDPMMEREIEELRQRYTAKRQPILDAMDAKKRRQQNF

[10] = target: Mitogen-activated protein kinase kinase kinase 19 (Homo sapiens) (UniProt Q56UN5); experiment: Inhibition of YSK4 (unknown origin) assessed as remaining activity at 1 uM by Kinome scan method relative to control
Mitogen-activated protein kinase kinase kinase 19 (Homo sapiens), sequence (Q56UN5 whole entry): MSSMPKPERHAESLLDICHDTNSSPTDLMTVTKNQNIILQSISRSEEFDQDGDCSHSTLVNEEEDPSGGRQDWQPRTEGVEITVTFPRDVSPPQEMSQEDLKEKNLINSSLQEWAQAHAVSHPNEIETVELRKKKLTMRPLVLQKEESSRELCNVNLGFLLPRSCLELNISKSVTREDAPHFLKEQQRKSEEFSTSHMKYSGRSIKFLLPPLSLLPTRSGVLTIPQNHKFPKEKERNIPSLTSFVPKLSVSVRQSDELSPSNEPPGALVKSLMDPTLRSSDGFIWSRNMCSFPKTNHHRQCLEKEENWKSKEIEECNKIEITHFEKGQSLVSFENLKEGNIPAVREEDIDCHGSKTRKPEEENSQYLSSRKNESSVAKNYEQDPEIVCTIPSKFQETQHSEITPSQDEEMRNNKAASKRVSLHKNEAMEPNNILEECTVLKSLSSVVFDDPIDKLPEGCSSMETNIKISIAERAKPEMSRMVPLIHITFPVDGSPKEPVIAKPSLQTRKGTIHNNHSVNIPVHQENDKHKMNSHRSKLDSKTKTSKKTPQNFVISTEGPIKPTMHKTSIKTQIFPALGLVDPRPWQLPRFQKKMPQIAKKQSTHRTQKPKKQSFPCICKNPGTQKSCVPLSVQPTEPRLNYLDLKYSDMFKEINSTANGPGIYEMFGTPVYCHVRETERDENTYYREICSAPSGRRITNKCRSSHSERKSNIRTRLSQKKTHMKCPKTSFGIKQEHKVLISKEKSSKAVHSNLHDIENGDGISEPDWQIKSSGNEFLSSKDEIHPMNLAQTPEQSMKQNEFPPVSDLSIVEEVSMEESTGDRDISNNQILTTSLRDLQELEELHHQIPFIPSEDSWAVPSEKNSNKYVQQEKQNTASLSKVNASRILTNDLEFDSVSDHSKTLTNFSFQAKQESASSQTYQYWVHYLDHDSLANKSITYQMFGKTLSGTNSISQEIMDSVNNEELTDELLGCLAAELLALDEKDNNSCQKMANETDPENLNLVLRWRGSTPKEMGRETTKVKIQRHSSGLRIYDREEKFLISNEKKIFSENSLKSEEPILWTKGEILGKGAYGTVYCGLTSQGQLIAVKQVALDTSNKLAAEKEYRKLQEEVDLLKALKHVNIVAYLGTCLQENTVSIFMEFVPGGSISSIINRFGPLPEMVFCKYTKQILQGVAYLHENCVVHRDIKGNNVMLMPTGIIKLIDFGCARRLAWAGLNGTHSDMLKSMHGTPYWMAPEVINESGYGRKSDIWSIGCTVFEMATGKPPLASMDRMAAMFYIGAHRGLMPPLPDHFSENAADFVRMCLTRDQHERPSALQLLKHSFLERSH

[11] = target: Serine/threonine-protein kinase 38 (Homo sapiens) (UniProt Q15208); experiment: Inhibition of NDR1 (unknown origin) assessed as remaining activity at 1 uM by Kinome scan method relative to control
[12] = target: Proto-oncogene tyrosine-protein kinase receptor Ret (Homo sapiens) (UniProt P07949); experiment: Inhibition of RET (unknown origin) assessed as remaining activity at 1 uM by Kinome scan method relative to control
[13] = target: CDK4/Cyclin D3 (Homo sapiens) (UniProt P11802+P30281); experiment: Inhibition of CDK4/cyclinD3 (unknown origin) assessed as remaining activity at 1 uM by Kinome scan method relative to control; format: protein-complex assay
Method in brief: (§1)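 Active-site-dependent competition-binding profiling (KINOMEscan) at 1 μM against a 468-kinase panel; compound supplied from a 10 mM DMSO stock. Read-out is ctrl% = (test signal − positive control signal)/(negative control signal − positive control signal) × 100. DMSO is the negative control (100%) and a control compound the positive control (0%). Lower ctrl% means tighter binding.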

[14] = test system: Mast/stem cell growth factor receptor Kit (Homo sapiens), P10721 [L576P]; experiment: Inhibition of KIT L576P mutant (unknown origin) assessed as remaining activity at 1 uM by Kinome scan method relative to control
[15] = target: Cyclin-dependent kinase 8 (Homo sapiens) (UniProt P49336); experiment: Inhibition of CDK8 (unknown origin) assessed as remaining activity at 1 uM by Kinome scan method relative to control; method in brief: as §1
[16] = target: Wee1-like protein kinase 2 (Homo sapiens) (UniProt P0C1S8); experiment: Inhibition of WEE2 (unknown origin) assessed as remaining activity at 1 uM by Kinome scan method relative to control
[17] = MRT (0 to infinity) in male Sprague-Dawley rat at 10 mg/kg, po measured for 24 hrs by LC-MS/MS analysis; format: ADME, organism-based; details: in vivo
[18] = target: Myosin light chain kinase 2, skeletal/cardiac muscle (Homo sapiens) (UniProt Q9H1R3); experiment: Inhibition of MYLK2 (unknown origin) assessed as remaining activity at 1 uM by Kinome scan method relative to control
[19] = target: Mitogen-activated protein kinase kinase kinase 7 (Homo sapiens) (UniProt O43318); experiment: Inhibition of TAK1 (unknown origin) assessed as remaining activity at 1 uM by Kinome scan method relative to control
[20] = target: Ribosomal protein S6 kinase alpha-3 (Homo sapiens) (UniProt P51812); experiment: Inhibition of N-terminal kinase domain RSK2 (unknown origin) assessed as remaining activity at 1 uM by Kinome scan method relative to control
[21] = target: Serine/threonine-protein kinase 16 (Homo sapiens) (UniProt O75716); experiment: Inhibition of STK16 (unknown origin) assessed as remaining activity at 1 uM by Kinome scan method relative to control
[22] = target: Mitogen-activated protein kinase kinase kinase kinase 5 (Homo sapiens) (UniProt Q9Y4K4); experiment: Inhibition of MAP4K5 (unknown origin) assessed as remaining activity at 1 uM by Kinome scan method relative to control
[23] = target: Serine/threonine-protein kinase N2 (Homo sapiens) (UniProt Q16513); experiment: Inhibition of PKN2 (unknown origin) assessed as remaining activity at 1 uM by Kinome scan method relative to control
Serine/threonine-protein kinase N2 (Homo sapiens), sequence (Q16513 whole entry, looked up): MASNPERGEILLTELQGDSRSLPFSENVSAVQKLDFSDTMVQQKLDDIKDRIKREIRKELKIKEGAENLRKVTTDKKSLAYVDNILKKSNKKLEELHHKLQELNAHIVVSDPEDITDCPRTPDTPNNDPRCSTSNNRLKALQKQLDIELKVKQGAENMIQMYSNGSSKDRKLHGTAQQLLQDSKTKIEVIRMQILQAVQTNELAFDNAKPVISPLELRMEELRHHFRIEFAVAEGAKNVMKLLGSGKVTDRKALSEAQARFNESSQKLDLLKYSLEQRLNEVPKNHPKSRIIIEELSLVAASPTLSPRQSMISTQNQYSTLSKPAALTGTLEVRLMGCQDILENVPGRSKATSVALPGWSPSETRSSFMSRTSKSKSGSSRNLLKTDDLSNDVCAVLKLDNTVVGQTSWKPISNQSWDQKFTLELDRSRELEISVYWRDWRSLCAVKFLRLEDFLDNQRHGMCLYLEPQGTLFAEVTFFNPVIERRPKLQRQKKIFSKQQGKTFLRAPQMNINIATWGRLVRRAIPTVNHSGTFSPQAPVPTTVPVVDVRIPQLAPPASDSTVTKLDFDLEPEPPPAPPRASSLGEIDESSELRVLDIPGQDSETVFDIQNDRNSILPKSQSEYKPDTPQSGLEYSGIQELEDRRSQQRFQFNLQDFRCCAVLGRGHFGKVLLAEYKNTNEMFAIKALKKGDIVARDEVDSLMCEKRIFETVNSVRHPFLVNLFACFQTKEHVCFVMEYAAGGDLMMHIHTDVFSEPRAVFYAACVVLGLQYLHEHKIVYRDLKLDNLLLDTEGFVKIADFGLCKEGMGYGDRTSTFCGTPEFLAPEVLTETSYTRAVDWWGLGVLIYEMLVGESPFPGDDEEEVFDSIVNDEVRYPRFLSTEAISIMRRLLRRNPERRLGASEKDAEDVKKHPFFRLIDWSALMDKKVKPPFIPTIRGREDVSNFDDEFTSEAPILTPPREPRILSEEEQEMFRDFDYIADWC

[24] = test system: Receptor-type tyrosine-protein kinase FLT3 (Homo sapiens), P36888 [UNDEFINED MUTATION]; experiment: Inhibition of FLT3 […]/F691L mutant (unknown origin) assessed as remaining activity at 1 uM by Kinome scan method relative to control
[25] = target: Dual specificity tyrosine-phosphorylation-regulated kinase 1B (Homo sapiens) (UniProt Q9Y463); experiment: Inhibition of DYRK1B (unknown origin) assessed as remaining activity at 1 uM by Kinome scan method relative to control
Dual specificity tyrosine-phosphorylation-regulated kinase 1B (Homo sapiens), sequence (Q9Y463 whole entry, looked up): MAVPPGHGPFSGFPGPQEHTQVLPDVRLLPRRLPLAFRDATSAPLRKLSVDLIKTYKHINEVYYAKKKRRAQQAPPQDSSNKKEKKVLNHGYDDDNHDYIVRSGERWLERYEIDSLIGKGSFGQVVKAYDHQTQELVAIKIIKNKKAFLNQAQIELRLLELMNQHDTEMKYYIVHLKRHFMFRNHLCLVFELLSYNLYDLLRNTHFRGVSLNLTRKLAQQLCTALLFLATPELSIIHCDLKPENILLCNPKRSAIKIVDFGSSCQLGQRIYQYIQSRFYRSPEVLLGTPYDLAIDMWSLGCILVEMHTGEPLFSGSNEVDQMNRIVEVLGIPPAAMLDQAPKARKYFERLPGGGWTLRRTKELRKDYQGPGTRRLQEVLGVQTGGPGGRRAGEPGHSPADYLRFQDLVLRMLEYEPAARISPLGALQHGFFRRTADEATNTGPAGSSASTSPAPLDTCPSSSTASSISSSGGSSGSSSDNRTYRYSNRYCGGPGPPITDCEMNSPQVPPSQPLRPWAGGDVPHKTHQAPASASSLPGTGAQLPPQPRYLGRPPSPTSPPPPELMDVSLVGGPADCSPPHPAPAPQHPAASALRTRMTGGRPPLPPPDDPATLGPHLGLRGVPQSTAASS

CN1C(=O)c2sccc2N(C)c2nc(Nc3ccc(S(N)(=O)=O)cc3)ncc21
Activity [1]: 82%
Activity [2]: 67%
Activity [3]: 86%
Activity [4]: 39%
Activity [5]: 100%
inhibition [6]: Active
Activity [7]: 59%
Activity [8]: 88%
Kd [9]: 0.011 µM
Activity [10]: 42%
Activity [11]: 62%
Activity [12]: 100%
Activity [13]: 100%
Activity [14]: 75%
Activity [15]: 94%
Activity [16]: 91%
MRT inf [17]: 7.34 h
Activity [18]: 92%
Activity [19]: 71%
Activity [20]: 76%
Activity [21]: 50%
Activity [22]: 100%
Activity [23]: 94%
Activity [24]: 26%
Activity [25]: 85%
